Results reported in article PMC11718131 (Communications Biology, 2025).
Peptide text beside a SMILES is read from it. * marks the point of attachment. Cbz = O=C(OCc1ccccc1)*

Key:
[1] = Huntington's disease; cited from earlier work
[2] = tested on: proteasome; GFP-CA2-DRD fusion in Jurkat cells; assay: Proteasome inhibition assay; type: cell-based, human; details: 10 µM MG132, 4 h without ACZ after 24 h ACZ; versus vehicle
Method in brief: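 Cells then washed with fresh media and split in two: one arm […] 10 µM MG132 for 4 h. GFP expression read by flow cytometry.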

wildtype (WT) CA2 = details: in words; cited from earlier work
[3] = cited from earlier work

Structure (SMILES): CC1(C)CC(Oc2ccc(-c3ccc(-c4cn[nH]c4)cc3O)nn2)CC(C)(C)N1 [branaplam]
- clinical trial outcome [1]: halted because of drug-related side effects

Structure (SMILES): CC(C)C[C@@H](C=O)NC(=O)[C@H](CC(C)C)NC(=O)[C@H](CC(C)C)NC(=O)OCc1ccccc1 [MG132] (Cbz-Leu-Leu-Leu-aldehyde)
- decrease in GFP levels after ACZ withdrawal [2]: smaller decrease in GFP levels

Structure (SMILES): CC(=O)Nc1nnc(S(N)(=O)=O)s1 [ACZ, acetazolamide]
- affinity to CA2 (wildtype (WT) CA2): low nanomolar affinity
- total in vivo exposure levels ([3]; FDA-approved and clinically used doses): ~ 100 µM
- total concentrations in plasma and other tissues ([3]; approved doses, in words): micromolar range
